Here are results for 24 compounds from ChEMBL document CHEMBL1148785, “Second generation tetrahydroquinoline-based protein farnesyltransferase inhibitors as antimalarials” (J Med Chem, 2007).

The subject of test [1] is Plasmodium falciparum. The experiment in a line: Inhibition of Plasmodium falciparum protein farnesyltransferase at 0.5 nM by scintillation proximity assay.
Test [2] deals with Plasmodium falciparum. The experiment in a line: Inhibition of Plasmodium falciparum protein farnesyltransferase at 5 nM by scintillation proximity assay.
In test [3] the test system is Plasmodium falciparum. As to the kind of experiment: Antimalarial activity against Plasmodium falciparum 3D7. Conditions: Plasmodium falciparum, 3D7; read-out: ED50 (the source's name). In kind it is functional. A digest of the protocol: (§1)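 Asynchronous culture in type A+ erythrocytes at 0.5% parasitemia and 0.5% hematocrit, grown in RPMI-1640 with 20% heat-inactivated human A+ plasma. Compound was serially diluted from a top final 5 µM, with DMSO vehicle as 100% growth. Plates ran 48 h at 37 °C under 5% CO2/5% O2/90% N2, then [3H]-hypoxanthine (0.3 µCi) for 24 h. Filter-harvested counts were corrected for the uninfected-RBC background. ED50 by linear regression; duplicates averaged.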

For test [4], the system named is Plasmodium falciparum. The experiment in a line: Inhibition of Plasmodium falciparum protein farnesyltransferase at 50 nM by scintillation proximity assay.
Test [5] deals with Plasmodium falciparum. As to the kind of experiment: Antimalarial activity against Plasmodium falciparum K1. The class given is functional. As to conditions: Plasmodium falciparum, K1; read-out: ED50 (the source's name). A digest of the protocol: as §1

Structures are written as SMILES.

On to `Cn1cnc(S(=O)(=O)N(CCOc2cccc3c2OCCO3)C2Cc3cc(C#N)ccc3N(Cc3cncn3C)C2)c1` (stereo not given), for which the values for the inhibition in the test on Plasmodium falciparum [1], in the test with Plasmodium falciparum [2] and in the test on Plasmodium falciparum [4] were 12%, 91% and 99%, respectively. The values for the EC50 in the test with Plasmodium falciparum [3] and with Plasmodium falciparum [5] were 355 nM and 350 nM, respectively.

Consider `C=C(C)C(=O)N1CCC(CN(C2Cc3cc(C#N)ccc3N(Cc3cncn3C)C2)S(=O)(=O)c2ccccn2)CC1` (stereo not given), for which the inhibition with Plasmodium falciparum [1] amounted to 92%; in the test on Plasmodium falciparum [2], 31%; with Plasmodium falciparum [4], 100%. Also, the EC50 in the test on Plasmodium falciparum [3] was found to be 50 nM; in the test on Plasmodium falciparum [5] it was 60 nM.

For the compound `Cn1cnc(S(=O)(=O)N(CCc2ccc(F)cc2)C2Cc3cc(C#N)ccc3N(Cc3cncn3C)C2)c1` (stereo not given), the inhibition in the test with Plasmodium falciparum [1] turned out to be 42%; in the test on Plasmodium falciparum [2], 95%; with Plasmodium falciparum [4], 100%. In addition, the results for the EC50 in the test on Plasmodium falciparum [3] and in the test on Plasmodium falciparum [5] were 50 nM and 65 nM, respectively.

Take `Cn1cnc(S(=O)(=O)N(CCCCCC(N)=O)C2Cc3cc(C#N)ccc3N(Cc3cncn3C)C2)c1` (stereo not given): the inhibition in the test on Plasmodium falciparum [1] was determined as 31%; in the test on Plasmodium falciparum [2], 87%; in the test with Plasmodium falciparum [4] it was 98%. Also, the EC50 in the test with Plasmodium falciparum [3] came out at 150 nM; in the test with Plasmodium falciparum [5], 73 nM.

On to `Cn1cnc(S(=O)(=O)N(Cc2ccc(-n3cccc3)cc2)C2Cc3cc(C#N)ccc3N(Cc3cncn3C)C2)c1` (stereo not given), for which the inhibition turned out to be 9% in the test with Plasmodium falciparum [1], 90% in the test with Plasmodium falciparum [2] and 99% in the test on Plasmodium falciparum [4]. Besides, the EC50 in the test with Plasmodium falciparum [3] was 68 nM; with Plasmodium falciparum [5] it was 65 nM.

As to `Cn1cncc1CN1CC(N(CC(=O)NC(C)(C)C)S(=O)(=O)CCN)Cc2cc(C#N)ccc21` (stereo not given), the values for the inhibition in the test on Plasmodium falciparum [1], in the test on Plasmodium falciparum [2] and in the test on Plasmodium falciparum [4] were 5%, 10% and 11%, respectively. The EC50 in the test on Plasmodium falciparum [3] and with Plasmodium falciparum [5] was more than 5000 nM throughout.

Consider `Cn1cncc1CN1CC(N(CCCCON2C(=O)c3ccccc3C2=O)S(=O)(=O)c2ccccn2)Cc2cc(C#N)ccc21` (stereo not given), for which the inhibition is 0% in the test with Plasmodium falciparum [1], 32% with Plasmodium falciparum [2] and 84% with Plasmodium falciparum [4]. Further, the figures for the EC50 with Plasmodium falciparum [3] and with Plasmodium falciparum [5] were 2150 nM and 1420 nM, respectively.

`COc1ccc(S(=O)(=O)N(Cc2ccc(S(C)(=O)=O)cc2)C2Cc3cc(C#N)ccc3N(Cc3cncn3C)C2)cc1` (stereo not given): the figures for the inhibition in the test on Plasmodium falciparum [1], with Plasmodium falciparum [2] and in the test with Plasmodium falciparum [4] were 17%, 83% and 97%, respectively. Besides, the EC50 with Plasmodium falciparum [3] was found to be 185 nM; in the test on Plasmodium falciparum [5], 340 nM.

As for `Cc1oncc1CN(C1Cc2cc(-c3ccccc3)ccc2N(Cc2cn(C)cn2)C1)S(=O)(=O)c1cn(C)cn1` (stereo not given), the figures for the inhibition in the test on Plasmodium falciparum [1], in the test on Plasmodium falciparum [2] and in the test on Plasmodium falciparum [4] were 0%, 26% and 79%, respectively. The values for the EC50 with Plasmodium falciparum [3] and with Plasmodium falciparum [5] were 3000 nM and 3700 nM, respectively.

`COC(=O)c1ccnc(CN(C2Cc3cc(C#N)ccc3N(Cc3cncn3C)C2)S(=O)(=O)c2cn(C)cn2)c1` (stereo not given): the values for the inhibition in the test with Plasmodium falciparum [1], with Plasmodium falciparum [2] and with Plasmodium falciparum [4] were 46%, 98% and 100%, respectively. In addition, the EC50 with Plasmodium falciparum [3] amounted to 620 nM; with Plasmodium falciparum [5], 163 nM.

In the case of `COC(=O)N1CCC(CN(C2Cc3cc(C#N)ccc3N(Cc3cncn3C)C2)S(=O)(=O)c2ccc(NC(C)=O)cc2)CC1` (stereo not given), the inhibition in the test on Plasmodium falciparum [1] turned out to be 0%; in the test with Plasmodium falciparum [2], 6%; in the test on Plasmodium falciparum [4], 65%. In addition, the EC50 in the test on Plasmodium falciparum [3] is 1800 nM; with Plasmodium falciparum [5], 2000 nM.

On to `CC(C)OC(=O)N1CCC(CN(C2Cc3cc(C#N)ccc3N(Cc3cncn3C)C2)S(=O)(=O)c2ccccn2)CC1` (stereo not given), for which the inhibition in the test on Plasmodium falciparum [1] is 90%; in the test with Plasmodium falciparum [2], 36%; with Plasmodium falciparum [4], 97%. Moreover, the EC50 with Plasmodium falciparum [3] and in the test on Plasmodium falciparum [5] was 50 nM each time.

On to `Cn1cncc1CN1CC(N(CC2CCN(C(=O)c3cccs3)CC2)S(=O)(=O)c2ccccn2)Cc2cc(C#N)ccc21` (stereo not given), for which the inhibition with Plasmodium falciparum [1] worked out at 87%; with Plasmodium falciparum [2], 35%; in the test on Plasmodium falciparum [4] it was 99%. Moreover, the EC50 with Plasmodium falciparum [3] turned out to be 70 nM; in the test on Plasmodium falciparum [5], 81 nM.

`C=C(C)CN(C1Cc2cc(-c3ccccc3)ccc2N(Cc2cn(C)cn2)C1)S(=O)(=O)c1cn(C)cn1` (stereo not given): the inhibition in the test on Plasmodium falciparum [1] was found to be 22%; with Plasmodium falciparum [2], 89%; with Plasmodium falciparum [4], 99%. The EC50 in the test with Plasmodium falciparum [3] came to 640 nM; in the test on Plasmodium falciparum [5], 475 nM.

For the compound `Cn1cnc(S(=O)(=O)N(Cc2ccccn2)C2Cc3cc(C#N)ccc3N(Cc3cncn3C)C2)c1` (stereo not given), the inhibition with Plasmodium falciparum [1] is 25%; with Plasmodium falciparum [2] it was 96%; in the test on Plasmodium falciparum [4] it was 98%. Besides, the values for the EC50 in the test with Plasmodium falciparum [3] and in the test with Plasmodium falciparum [5] were 10 nM and 36 nM, respectively.

Take `COC(=O)N1CCC(CN(C2Cc3cc(C#N)ccc3N(Cc3cncn3C)C2)S(=O)(=O)c2ccc(C(=O)O)o2)CC1` (stereo not given): the inhibition was 5% with Plasmodium falciparum [1], 49% with Plasmodium falciparum [2] and 89% in the test on Plasmodium falciparum [4]. Further, the values for the EC50 with Plasmodium falciparum [3] and in the test on Plasmodium falciparum [5] were more than 5000 nM and 675 nM, respectively.

As for `CCS(=O)(=O)N(CC1CCN(C(=O)OC)CC1)C1Cc2cc(C#N)ccc2N(Cc2cncn2C)C1` (stereo not given), the values for the inhibition in the test on Plasmodium falciparum [1], in the test on Plasmodium falciparum [2] and in the test on Plasmodium falciparum [4] were 0%, 0% and 44%, respectively. The EC50 is 4100 nM with Plasmodium falciparum [3] and more than 5000 nM with Plasmodium falciparum [5].

For the compound `Cn1cnc(S(=O)(=O)N(CC(=O)NC(C)(C)C)C2Cc3cc(C(=O)NC4CCCCC4)ccc3N(Cc3cncn3C)C2)c1` (stereo not given), the inhibition in the test on Plasmodium falciparum [1] was 5%; with Plasmodium falciparum [2] it was 17%; in the test with Plasmodium falciparum [4], 66%. Besides, the EC50 in the test on Plasmodium falciparum [3] is 2800 nM; in the test on Plasmodium falciparum [5] it was 2300 nM.

Regarding `Cn1cncc1CN1CC(N(CCCCNC(=O)OC(C)(C)C)S(=O)(=O)c2ccccn2)Cc2cc(C#N)ccc21` (stereo not given), the inhibition with Plasmodium falciparum [1] was 24%; in the test on Plasmodium falciparum [2], 80%; in the test with Plasmodium falciparum [4], 97%. In addition, the values for the EC50 with Plasmodium falciparum [3] and in the test with Plasmodium falciparum [5] were 250 nM and 375 nM, respectively.

For `Cn1cnc(S(=O)(=O)N(CCCCON2C(=O)c3ccccc3C2=O)C2Cc3cc(C#N)ccc3N(Cc3cncn3C)C2)c1` (stereo not given), the inhibition came to 57% in the test on Plasmodium falciparum [1], 96% with Plasmodium falciparum [2] and 99% in the test on Plasmodium falciparum [4]. For the same compound, the EC50 in the test with Plasmodium falciparum [3] came to 140 nM; in the test with Plasmodium falciparum [5], 100 nM.

Consider `CC(C)COC(=O)N1CCC(CN(C2Cc3cc(C#N)ccc3N(Cc3cncn3C)C2)S(=O)(=O)c2cn(C)cn2)CC1` (stereo not given), for which the inhibition in the test with Plasmodium falciparum [1] was found to be 24%; in the test on Plasmodium falciparum [2], 90%; in the test with Plasmodium falciparum [4], 98%. Moreover, the EC50 in the test with Plasmodium falciparum [3] is 10 nM; in the test with Plasmodium falciparum [5], 5.5 nM.

On to `COC(=O)N1CCC(CN(C2Cc3cc(C#N)ccc3N(Cc3cncn3C)C2)S(=O)(=O)c2ccccc2)CC1` (stereo not given), for which the inhibition worked out at 43% in the test on Plasmodium falciparum [1], 93% in the test on Plasmodium falciparum [2] and 98% in the test on Plasmodium falciparum [4]. Moreover, the EC50 in the test on Plasmodium falciparum [3] was determined as 50 nM; in the test with Plasmodium falciparum [5] it was 70 nM.

Take `CN(C)S(=O)(=O)N(Cc1ccccc1F)C1Cc2cc(C#N)ccc2N(Cc2cncn2C)C1` (stereo not given): the results for the inhibition in the test with Plasmodium falciparum [1], with Plasmodium falciparum [2] and with Plasmodium falciparum [4] were 8%, 10% and 62%, respectively. Besides, the EC50 in the test with Plasmodium falciparum [3] came out at 360 nM; in the test on Plasmodium falciparum [5], 3600 nM.

On to `CN(C)C(=O)N1CCC(CN(C2Cc3cc(C#N)ccc3N(Cc3cncn3C)C2)S(=O)(=O)c2ccccn2)CC1` (stereo not given), for which the inhibition turned out to be 94% in the test with Plasmodium falciparum [1], 35% in the test with Plasmodium falciparum [2] and 100% with Plasmodium falciparum [4]. For the same compound, the values for the EC50 in the test on Plasmodium falciparum [3] and with Plasmodium falciparum [5] were 13 nM and 11.5 nM, respectively.
